From publication PMC11671551 (Cancer Chemotherapy and Pharmacology, 2024)
Like-named read-outs stand apart in the source and are kept apart here.

Tests used:
[1] = format: in vivo, human; conditions: for Serum concentration, mean: trough
In short: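 mRCC patients recruited prospectively (March 2020–January 2022) on oral sunitinib, 2 weeks on/1 week off, with physician-set dose. Blood (5 mL) was drawn at outpatient visits 7–14 days into each cycle, 24 h post-dose or just before the next dose. It was spun at 1,500 ×g, 4 °C, 10 min, and the serum stored at -25 °C. Parent drug, N-desethyl and N-oxide were quantified by LC-MS/MS (LLOQ 2.5, 2.5, 0.1 ng/mL). Concentration/dose ratios were correlated with treatment duration by Pearson.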

[2] = Adverse events in mRCC patients receiving long-term sunitinib; format: in vivo, human
[3] = population pharmacokinetic analysis, patient weighing 100 kg; cited from earlier work
[4] = Pt1, maintenance dose 25 mg, 421–630 days after initiation
[5] = Pt1, maintenance dose 25 mg, 631–840 days after initiation
[6] = Pt1, maintenance dose 25 mg, 841–1050 days after initiation
[7] = Pt1, maintenance dose 25 mg, 1051–1260 days after initiation
[8] = Pt1, maintenance dose 25 mg, 1261–1470 days after initiation
[9] = Pt2, maintenance dose 25 mg, 631–840 days after initiation
[10] = Pt2, maintenance dose 25 mg, 841–1050 days after initiation
[11] = Pt3, maintenance dose 25 mg, 1051–1260 days after initiation
[12] = Pt3, maintenance dose 25 mg, 1261–1470 days after initiation
[13] = Pt3, maintenance dose 25 mg, 1471–1680 days after initiation
[14] = Pt3, maintenance dose 25 mg, 1681–1890 days after initiation
[15] = Pt4, maintenance dose 25 mg, 1891–2100 days after initiation
[16] = Pt5, maintenance dose 37.5 mg, 1261–1470 days after initiation
[17] = Pt5, maintenance dose 37.5 mg, 1471–1680 days after initiation
[18] = Pt5, maintenance dose 37.5 mg, 1681–1890 days after initiation
[19] = Pt6, maintenance dose 50 mg, 0–210 days after initiation
[20] = Pt6, maintenance dose 50 mg, 211–420 days after initiation
[21] = Pt6, maintenance dose 50 mg, 421–630 days after initiation
[22] = Pt7, maintenance dose 25 mg, 0–210 days after initiation
[23] = after follow-up, sunitinib C/D decreased group (n=3)
[24] = after follow-up, sunitinib C/D non-decreased group (n=4)
[25] = baseline, sunitinib C/D decreased group (n=3)
[26] = baseline, sunitinib C/D non-decreased group (n=4)
[27] = sunitinib C/D decreased group (n=3)
[28] = sunitinib C/D non-decreased group (n=4)

Row | SMILES | Pearson's correlation coefficient r between C/D ratio and treatment duration ([1]; Pt1) | Serum concentration, mean [1, 4] [ng/mL] | Serum concentration, mean [1, 5] [ng/mL] | Serum concentration, mean [1, 6] [ng/mL] | Serum concentration, mean [1, 7] [ng/mL] | Serum concentration, mean [1, 8] [ng/mL] | Pearson's correlation coefficient r between C/D ratio and treatment duration ([1]; Pt2) | Serum concentration, mean [1, 9] [ng/mL] | Serum concentration, mean [1, 10] [ng/mL] | Serum concentration, mean [1, 11] [ng/mL] | Serum concentration, mean [1, 12] [ng/mL] | Serum concentration, mean [1, 13] [ng/mL] | Serum concentration, mean [1, 14] [ng/mL] | Serum concentration, mean [1, 15] [ng/mL] | Serum concentration, mean [1, 16] [ng/mL] | Serum concentration, mean [1, 17] [ng/mL] | Serum concentration, mean [1, 18] [ng/mL] | Serum concentration, mean [1, 19] [ng/mL] | Serum concentration, mean [1, 20] [ng/mL] | Serum concentration, mean [1, 21] [ng/mL] | further results
1 | CC[N+]([O-])(CC)CCNC(=O)c1c(C)[nH]c(/C=C2\C(=O)Nc3ccc(F)cc32)c1C [Sunitinib N-oxide, sunitinib N-oxide] | -0.756 | 0.68 | 0.59 | 0.40 | 0.29 | 0.10 | -0.838 | 1.10 | 0.71 | 0.99 | 0.58 | 0.53 | 0.32 | 1.35 | 0.56 | 0.57 | 0.36 | 0.56 | 0.55 | 0.17 | Pearson's correlation coefficient r between C/D ratio and treatment duration ([1]; Pt6): -0.752; Serum concentration, mean [1, 22]: 0.24 ng/mL; Sunitinib N-oxide/sunitinib concentration ratio, median (min–max) [1, 23]: 0.004 (0.004–0.009); Sunitinib N-oxide/sunitinib concentration ratio, median (min–max) [1, 24]: 0.006 (0.004–0.029); Sunitinib N-oxide/sunitinib concentration ratio, median (min–max) [1, 25]: 0.013 (0.010–0.021); Sunitinib N-oxide/sunitinib concentration ratio, median (min–max) [1, 26]: 0.016 (0.014–0.026)
2 | CCNCCNC(=O)c1c(C)[nH]c(/C=C2\C(=O)Nc3ccc(F)cc32)c1C [N-desethyl sunitinib] | -0.282 | 9.0 | 11.0 | 10.4 | 9.6 | 6.9 | -0.500 | 22.7 | 20.9 | 13.2 | 12.5 | 15.5 | 14.6 | 11.0 | 12.6 | 12.1 | 14.7 | 30.4 | 27.7 | 30.4 | Serum concentration, mean [1, 22]: 17.8 ng/mL; N-desethyl sunitinib/sunitinib concentration ratio, median (min–max) [1, 23]: 0.29 (0.26–0.63); N-desethyl sunitinib/sunitinib concentration ratio, median (min–max) [1, 24]: 0.30 (0.16–0.54); N-desethyl sunitinib/sunitinib concentration ratio, median (min–max) [1, 25]: 0.28 (0.23–0.46); N-desethyl sunitinib/sunitinib concentration ratio, median (min–max) [1, 26]: 0.30 (0.19–0.44)
3 | CCN(CC)CCNC(=O)c1c(C)[nH]c(/C=C2\C(=O)Nc3ccc(F)cc32)c1C [Sunitinib, sunitinib, reference compound] | -0.608 | 44.0 | 48.3 | 41.2 | 33.1 | 26.2 | -0.555 | 86.7 | 73.5 | 59.5 | 54.9 | 64.1 | 54.1 | 54.5 | 42.2 | 44.7 | 39.4 | 71.0 | 65.8 | 37.5 | Patients with grade 2 or higher anorexia ([2]; all 7 patients, five patients): 71.4%; Patients with anorexia (any grade) ([2]; all 7 patients, six patients): 85.7%; Anorexia Grade 0, number of patients [2, 27]: 1 n; Anorexia Grade 1, number of patients [2, 27]: 0 n; Anorexia Grade 2, number of patients [2, 27]: 1 n; Anorexia Grade 3, number of patients [2, 27]: 1 n; Diarrhea Grade 0, number of patients [2, 27]: 2 n; Diarrhea Grade 1, number of patients [2, 27]: 1 n; Anorexia Grade 0, number of patients [2, 28]: 0 n; Anorexia Grade 1, number of patients [2, 28]: 1 n; Anorexia Grade 2, number of patients [2, 28]: 2 n; Anorexia Grade 3, number of patients [2, 28]: 1 n; Diarrhea Grade 0, number of patients [2, 28]: 2 n; Diarrhea Grade 1, number of patients [2, 28]: 2 n; Pearson's correlation coefficient r between C/D ratio and treatment duration ([1]; Pt6): -0.590; Serum concentration, mean [1, 22]: 31.1 ng/mL; Maximum variation in Vd/F [3]: 14%
